# Screening data from PubChem BioAssay.
# hERG rescue – hERG rescue from dofetilide block, primary screen, cell-based, CHO-hERG, FluxOR thallium flux, dofetilide IC70; activation (rescue from dofetilide block), less the hit threshold, % at 10 µM; dofetilide IC70 present; AID 1511, 2009; actives 0.51% (n = 310,000); Voltage-gated inwardly rectifying potassium channel KCNH2 (Homo sapiens), Q12809;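 active means activation above the mean of controls blocked by dofetilide plus 5 SD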;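 further: thallium influx through hERG after potassium depolarization seen as dye fluorescence rise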
# Cl transport mod – KCC2 cotransporter modulators, thallium flux, primary screen, cell-based, HEK293 KCC2, FluoZin-2 fluorescence, MLSMR | Solute carrier family 12 member 5 (Homo sapiens), Q9H2X9 | KCC2 cells, thallium flux FluoZin-2 fluorescence | B-score of Tl+ flux slope (higher = more flux/activation; lower = inhibition) at 10 µM | actives 2.2% (n = 190,000) | AID 1456, 2008;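 active means thallium flux slope and its plate-corrected score both differing from the plate sample mean at a set confidence after two filtering rounds, in either direction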;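 further: slope of fluorescence scaled to starting intensity during 10 to 20 s after thallium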
# KCNK9 inh – KCNK9 potassium channel inhibitors, primary screen, HEK293 cells, thallium flux. B-score at 10 µM. FluxOR thallium flux fluorescence; active compounds read low. actives 1.2% (n = 310,000). Potassium channel subfamily K member 9 (Homo sapiens), Q9NPC2;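 active means ratio B-score over 3 SD below the library mean, with starting fluorescence within 5 SD of its mean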;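 further: negative B-score means less thallium flux so channel inhibition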
# KCNQ1 pot – potentiators or activators of KCNQ1 channel, primary screen, cell-based, thallium flux, high-throughput | Potassium voltage-gated channel subfamily KQT member 1 (Homo sapiens), P51787 | CHO-K1 KCNQ1, thallium flux FluxOR fluorescence; active compounds read high | B-score at 10 µM | actives 0.35% (n = 310,000);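 active means fluorescence ratio B-score, a plate-corrected score, at least three library SD, with initial intensity B-score within 5 SD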
#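 assay system = KCNQ1-transfected CHO-K1 cells | medium = assay buffer with matched DMSO | probe or stimulus = depolarizing K+/Tl+ stimulus, K2SO4 and Tl2SO4 each 12.5 mM in 5x stock | dosing = single dose | incubation = dye 90 min, compound 20 min, room temperature | detection = kinetic FluxOR fluorescence, 10 s baseline plus 110 s post-stimulus | evaluation = ratio B score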
# KCNQ1 inh – inhibitors of human KCNQ1 channel, primary screen, cell-based, thallium flux, high-throughput; Potassium voltage-gated channel subfamily KQT member 1 (Homo sapiens), P51787; CHO-K1 KCNQ1, FluxOR thallium flux fluorescence; active compounds read high; B-score at 10 µM; actives 1.3% (n = 310,000);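 active means compounds whose thallium flux B-score, printed positive for inhibition, exceeds three library SD while starting fluorescence stays within three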;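 further: channel opened by potassium depolarization with thallium stimulus after 20 min compound exposure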
# KCNK3 block – human KCNK3 channel inhibitors, primary screen, CHO cells, FluxOR thallium flux, B-score. FluxOR fluorescence; active compounds read low. B-score at 10 µM. actives 0.84% (n = 340,000);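 active means B-score under library mean minus 4 SD, starting fluorescence ratio at most library mean plus 5 SD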;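 further: more negative B-score means stronger inhibition of thallium flux through KCNK3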
# Target sequence (O14649 whole entry, looked up): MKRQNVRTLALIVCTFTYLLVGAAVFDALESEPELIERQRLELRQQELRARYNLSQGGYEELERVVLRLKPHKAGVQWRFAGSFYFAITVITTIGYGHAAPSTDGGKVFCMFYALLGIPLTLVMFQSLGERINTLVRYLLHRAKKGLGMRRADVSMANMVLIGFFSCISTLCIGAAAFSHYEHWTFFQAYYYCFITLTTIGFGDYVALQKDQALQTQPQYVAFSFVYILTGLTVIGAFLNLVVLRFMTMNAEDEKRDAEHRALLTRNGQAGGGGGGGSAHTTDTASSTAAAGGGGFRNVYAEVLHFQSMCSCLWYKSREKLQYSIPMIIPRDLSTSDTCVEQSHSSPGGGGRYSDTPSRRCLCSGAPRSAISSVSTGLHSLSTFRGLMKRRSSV
# An asterisk follows results filed as active; i = inactive; x = not tested or not shown. A selection: hits, their analogues and other compounds. The true share with any hit is near 4.1%.
SMILES,hERG rescue,Cl transport mod,KCNK9 inh,KCNQ1 pot,KCNQ1 inh,KCNK3 block
c1ccc(CN2CCC3CC2c2cc(N4CCOCC4)ccc23)cc1 (centres undefined),x,x,x,x,x,i
O=C1CCC(c2ccccc2)N1c1ccccc1 (centres undefined),x,x,x,x,x,i
COc1ccc(Br)cc1/C(C)=N/NC1=NCCN1,-3,-1.2,i,i,i,i
CCCCC(=O)Nc1cc(C)c(NC(=O)c2ccco2)cn1,5.5*,x,i,i,i,i
CCCN1C(=O)/C(=C\C=C2\N(CC)c3ccccc3C2(C)C)SC1=S,-39,0.52,i,i,9*,i
O=C(COC(=O)/C=C/c1cccc(Br)c1)Nc1cccc(S(=O)(=O)NC2=NCCC2)c1,x,x,x,x,x,i
Cc1onc(-c2c(F)cccc2Cl)c1C(=O)Nc1cc(S(=O)(=O)N2CCCCC2)ccc1O,x,x,x,x,x,i
COc1ccc(-c2cn(-c3ccc(OC)cc3)c3[n+]2-c2ccccc2CC3)cc1,-18,-1.7,i,i,6*,i
Cc1ccc(C(=O)NNC(=S)NC(=O)c2ccccc2)cc1,23*,x,i,8*,i,i
O=C(Nc1ccc(Cl)cc1Cl)NC1CCN(S(=O)(=O)c2ccc(F)cc2)CC1,-14,x,i,i,i,i
N#CC1CCN(c2ncccc2[N+](=O)[O-])CC1,-3,0.12,i,i,i,i
Cc1cccc(C(=O)NNC(=S)NC(=O)c2ccccc2)c1,-1,x,i,23*,i,i
COc1cccc(C=Nc2ccc(N3CCOCC3)cc2)c1O,0,x,i,i,i,i
CC(C)NC(=O)c1ccc(N(Cc2ccc(Cl)cc2)S(C)(=O)=O)cc1,-9,x,i,i,i,i
CCC(=O)N(CC)c1nc(-c2ccc(OC)cc2)cs1,9.0*,-0.61,i,i,i,i
Cc1ccc(C)c(N2CCN(C(=O)c3ccc(Cn4c(=O)[nH]c5ccccc5c4=O)cc3)CC2)c1,-12,x,i,i,i,i
O=C1c2cccc(NCCCNCCO)c2C(=O)c2cccc(NCCCNCCO)c21,x,x,x,x,x,i
COc1ccc(N(Cc2ccccc2)S(=O)(=O)c2ccc(C)cc2)cc1,-10,0.42,i,i,i,i
CC(Oc1ccc2ccc(=O)oc2c1)C(=O)N1CCOCC1 (centres undefined),-14,x,i,i,i,i
CCC(C)N1CCN(C(=O)c2cc(OC)cc(OC)c2)CC1 (centres undefined),5.2*,x,i,i,i,i
O=C(NC(=S)N1CCCC(C(F)(F)F)C1)c1ccc(F)cc1 (centres undefined),11*,x,i,13*,i,i
CCOc1ccc(N(CC(=O)NCc2ccccc2C)S(C)(=O)=O)cc1,-13,x,i,i,i,i
CCOc1ccc(N=Nc2cc(C(C)C)ccc2O)cc1,9.1*,-0.016,i,i,i,i
Cn1ncc2cc(NC(=S)NC(=O)c3ccccc3)ccc21,-12,4.2*,i,i,i,i
CCOC(=O)c1cc(-c2ccc(/C=N\n3cnnc3)o2)ccc1Cl,-12,-0.2,i,i,i,i
CCN1C(=O)C(=O)N(Cc2ccc(OC)c(F)c2)C1=O,-2,x,i,i,i,i
FC(F)(F)c1cnc2c(c1)[nH]c(=S)n2-c1ccc(Cl)cc1,5.5*,x,i,i,i,i
CC(C)c1ccc(OCC(=O)NNC(=S)NC(=O)c2ccco2)c(Br)c1,-13,x,i,47*,i,i
COc1ccc(CN(C(=O)CSc2nnc(-c3ccc(F)cc3)o2)c2ccc(F)cc2)cc1,-12,-1.2,i,i,i,i
